A selection: hits, their analogues and other compounds. The true share with any hit is near 2.6%.
SENP1 FRET inh: blocks the human SENP1 SUMO protease catalytic domain. Q9P0U3. hit rate 0.21% among 360,000. inhibition, % at 10 µM. recombinant SENP1 catalytic domain, CyPet-SUMO1-YPet FRET cleavage;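 active means inhibition at least 30% at 10 µM, raw YFP signal under a set limit, fluorescence ratio 0.5 to 1.5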;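 further: 0% = enzyme with DMSO and 100% = no enzyme wells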
Target sequence (Q9P0U3 419-644 limits assumed): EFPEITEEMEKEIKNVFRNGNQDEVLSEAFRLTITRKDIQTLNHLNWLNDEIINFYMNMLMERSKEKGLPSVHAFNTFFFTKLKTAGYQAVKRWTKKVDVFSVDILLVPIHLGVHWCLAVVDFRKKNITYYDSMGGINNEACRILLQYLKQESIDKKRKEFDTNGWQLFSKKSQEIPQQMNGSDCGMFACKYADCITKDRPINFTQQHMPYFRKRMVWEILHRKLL
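Test system: human SENP1 catalytic domain; medium: Tris pH 8 buffer plus EDTA, NaCl, BME, BSA, NP40, catalase; incubation: 50 min reaction at room temperature; technique: FRET, CFP and YFP emission; controls: no-enzyme low control and enzyme-plus-DMSO high control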
SENP8 block-1: SENP8 (human) protease inhibition; Q96LD8; recombinant SENP8, Nedd8 substrate fluorescence; inhibition, % at 20 µM; hit rate 0.64% among 360,000; AID 602440; in the data active means inhibition mostly above about 40%, no sharp cut-off; inactive means mostly below about 27%
SENP7 block: inhibitors of human SENP7 protease; Q9BQF6; recombinant SENP7, Z-RLRGG-aminoluciferin luminescence, 40 min; inhibition, % at 5 µM; hit rate 1.5% among 330,000; AID 434973;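 active means inhibition above about 50% at the single test dose, limit read from the data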;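 further: plate controls were DMSO with enzyme for no effect and no enzyme buffer wells for full effect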
Target sequence (Q9BQF6 706-1050 limits assumed): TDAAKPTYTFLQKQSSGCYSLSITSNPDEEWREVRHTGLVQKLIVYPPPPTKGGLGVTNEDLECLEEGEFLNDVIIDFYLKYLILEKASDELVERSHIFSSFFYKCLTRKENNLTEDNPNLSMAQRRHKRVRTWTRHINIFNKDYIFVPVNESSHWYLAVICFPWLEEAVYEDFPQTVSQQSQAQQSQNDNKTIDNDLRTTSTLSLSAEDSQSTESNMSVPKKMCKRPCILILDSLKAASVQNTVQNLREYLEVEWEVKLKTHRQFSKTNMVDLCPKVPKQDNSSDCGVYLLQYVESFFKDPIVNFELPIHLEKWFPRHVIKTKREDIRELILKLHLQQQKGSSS
Platelet DG rel: modulates dense granule release in human platelets | human platelet-rich plasma, SFLLRN dense granule ATP release, luminescence | inhibition, %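 (compounds screened at 7.5 µM in platelet-rich plasma)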 | hit rate 0.22% among 300,000;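 active means mean replicate score, as percent of positive control, at or above 50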
SENP8 block-2: inhibitors of human SENP8 protease | hit rate 1.2% among 330,000 | purified SENP8, Z-RLRGG-aminoluciferin cleavage, luminescence | inhibition, % at 10 µM | Q96LD8 | AID 2540; in the data active means inhibition above about 50%
SENP6 inh: SENP6 protease inhibition | hit rate 1.8% among 330,000 | Q9GZR1 | AID 2599 | Recombinant SENP6 catalytic domain, aminoluciferin luminescence | inhibition, % at 10 µM;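 active means inhibition above about 50% at the single tested dose, limit read from the data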;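 further: plate controls were DMSO wells with enzyme for no effect and DMSO wells lacking enzyme for full effect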
SENP8 confirm: human SENP8 inhibition, confirmed; hit rate 40% among 6,200; inhibition, % at 12.5 µM; Recombinant SENP8, Z-RLRGG-aminoluciferin luminescence, 60 min; shares compounds with SENP7 block;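 active means mean inhibition across replicates above about 50%, limit read from the data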
SENP6 confirm: human SENP6 inhibition, confirmed; shares compounds with SENP7 block; recombinant SENP6, Z-RLRGG-aminoluciferin luminescence; inhibition, % at 12.5 µM; hit rate 58% among 6,200
SENP7 conf: human SENP7 inhibition, confirmed | recombinant SENP7, Z-RLRGG-aminoluciferin luminescence, 40 min | hit rate 69% among 6,200 | inhibition, % at 12.5 µM | shares compounds with SENP7 block
Casp3 select: selectivity test for SENP inhibitors: human caspase-3 inhibition; shares compounds with SENP7 block; purified caspase-3, Z-DEVD-aminoluciferin luminescence, 60 min; inhibition, % at 12.5 µM; hit rate 60% among 6,200;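 active means mean inhibition above about 50%, limit read from the data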;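 further: plate controls were enzyme with DMSO for no effect and wells without caspase-3 for full effect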
Target sequence (P42574 28-227 limits assumed): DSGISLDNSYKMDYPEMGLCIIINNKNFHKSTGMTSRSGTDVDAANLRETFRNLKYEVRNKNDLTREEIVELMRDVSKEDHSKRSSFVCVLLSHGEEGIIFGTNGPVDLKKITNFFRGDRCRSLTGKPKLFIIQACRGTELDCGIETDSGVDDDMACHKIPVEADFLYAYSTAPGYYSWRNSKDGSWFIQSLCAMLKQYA
SENP luc ctr: luminescence interference (SENP counter-screen) | shares compounds with SENP7 block | inhibition, % at 12.5 µM | hit rate 39% among 6,200 | Pre-incubated SENP8/Z-RLRGG-aminoluciferin, luciferase luminescence interference;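 active means mean inhibition above about 50% when retested at one dose, limit read from the data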;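 further: plate controls were DMSO wells with completed reaction for no effect and substrate without enzyme for full effect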
The depositor's hits bear a star; u = inconclusive; x = not tested or not shown.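 How the source made its calls, unless noted: active means mean inhibition above about 50% in the one-dose retest (limit read from the data); inactive means the rest.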

SMILES | SENP1 FRET inh | SENP8 block-1 | SENP7 block | Platelet DG rel | SENP8 block-2 | SENP6 inh | SENP8 confirm | SENP6 confirm | SENP7 conf | Casp3 select | SENP luc ctr
CCOc1ccc(OCc2cccc(C(=O)N3CCCC3)c2)cc1 | 0.9 | -0.5 | 8.1 | 2.2 | 9.1 | 12.5 | x | x | x | x | x
O=C(CSc1nnc(-c2ccco2)c(-c2ccco2)n1)Nc1ccccc1 | 2.6 | 35.8 | 7.3 | -3.4 | 8.8 | 1.3 | x | x | x | x | x
Cc1nc(-c2cccc(Br)c2)ccc1C(=O)O | 1.4 | 13.2 | 57.8* | 9.1 | 33.0 | -7.0 | 55.2* | 50.6* | 80.7* | 87.5* | 64.7*
O=C1/C(=C\c2ccc(O)cc2)SC(=S)N1Cc1ccccc1 | 58.9 | 1.5 | 7.9 | -5.0 | 78.5* | 72.3* | 59.6* | 81.9* | 83.8* | 20.4 | 35.9
Cc1ccccc1Cn1nnc(-c2ccc(C(=O)O)cc2)n1 | -0.3 | 0.4 | -0.3 | 0.2 | -8.9 | -9.0 | x | x | x | x | x
CN(Cc1cc([N+](=O)[O-])c2cccnc2c1O)C1CCCCC1 | x | x | 15.4 | 15.0 | 11.1 | 25.4 | x | x | x | x | x
CC(C)COc1cccc(C(=O)N(CC(=O)Nc2ccccc2C(F)(F)F)Cc2ccco2)c1 | 0.3 | 3.1 | 4.4 | x | 2.5 | -5.4 | x | x | x | x | x
Cc1c(C(=O)Nc2ccc(N3CCOCC3)cc2)oc2ccccc12 | 0.2 | 12.8 | 66.6* | 0.8 | 31.9 | 69.8* | 11.9 | 58.7* | 62.0* | 53.6* | 10.8
Nc1cccc(-c2cnc3ccccc3n2)c1 | 0.2 | 15.8 | 57.9* | 7.0 | 51.2* | 68.0* | -9.9 | 37.6 | 78.3* | 75.4* | 49.3
COc1ccc(-c2cc(C(=O)N3CCOCC3)no2)cc1 | 2.0 | 9.0 | 54.6* | 0.7 | 41.7 | 50.9* | 54.4* | 51.8* | 83.2* | 79.3* | 53.3*
CSc1ccc(/C=C/C(=O)c2ccc(NC(=O)C(C)C)cc2)cc1 | 9.5 | -413.2 | 7.7 | 1.8 | -7.7 | -0.2 | x | x | x | x | x
COC(=O)COc1cccc(NC(=O)c2cc(OC)cc(OC)c2)c1 | 0.3 | 1.4 | 35.3 | -5.8 | 11.2 | 25.8 | x | x | x | x | x
O=C(CCl)Oc1ccc2occ(C(=O)c3cccs3)c2c1 | 1.2 | 13.9 | 37.7 | -1.5 | 26.5 | 63.2* | 31.8 | 29.5 | 66.0* | 40.0 | 29.5
CCC(C)N1CCN(S(=O)(=O)Cc2ccccc2)CC1 (stereo not drawn) | 1.4 | 9.7 | 3.4 | 6.0 | -6.0 | -0.4 | x | x | x | x | x
COc1ccc(C2CC(C)=C(C#N)S(=O)(=O)C2C#N)cc1 (stereo not drawn) | -66.6 | -18.2 | 4.7 | -5.3 | 3.4 | -6.9 | x | x | x | x | x
COc1ccc(C(=O)Nc2nc3c(s2)Cc2cc(OC)ccc2-3)cc1 | -37.8 | -59.0 | 93.3* | 6.1 | 89.6* | 81.7* | 28.6 | 67.6* | 50.3* | 18.9 | 4.2
COc1ccc(-c2nnn(CC(=O)NCc3ccccc3)n2)cc1OC | 0.5 | 8.9 | 6.0 | 3.2 | -8.2 | -4.5 | x | x | x | x | x
O=C(COc1ccc(Cl)cc1)NCc1cn2cc(Cl)ccc2n1 | -64.9 | -17.4 | 5.9 | -5.3 | 3.2 | -7.0 | x | x | x | x | x
O=C(COc1ccc(Cl)cc1)c1ccc(O)cc1O | 1.2 | 9.2 | 41.0 | 13.0 | 36.2 | 57.9* | 54.4* | 49.3 | 72.2* | 66.6* | 53.4*
C/C(=N/OC(=O)c1ccc(F)cc1)c1ccc(C)cc1 | 1.8 | 19.9 | 71.0* | 0.0 | 55.4* | 60.4* | 12.5 | 8.0 | 17.6 | 17.4 | 5.3
O=[N+]([O-])c1cccn2cc(-c3ccc(Br)cc3)nc12 | -3.1 | 9.2 | 1.9 | -6.3 | 2.6 | -12.9 | x | x | x | x | x
O=C(Nc1nc2ccsc2c(=O)s1)c1ccco1 | -33.9 | -85.5 | 77.3* | 28.3 | 52.6* | 71.7* | 79.3* | 71.9* | 94.3* | 46.5 | 77.2*
CCCOC(=O)c1ccc(NC(=O)c2ccoc2C)cc1 | 3.1 | 17.3 | 92.6* | u | 89.2* | 95.3* | 93.8* | 95.3* | 100.6* | 92.0* | 65.9*
Fc1cccc2sc(Nc3nnc(-c4ccccc4)o3)nc12 | -35.5 | -314.6 | 45.4 | 9.9 | 63.0* | 85.1* | 8.1 | 7.4 | 1.4 | 60.3* | 2.7
CC1(C)SC2c3ccccc3C(=O)N2C1C(=O)O (stereo not drawn) | 1.0 | 12.6 | x | x | x | x | x | x | x | x | x
SMILES | SENP1 FRET inh | SENP8 block-1 | SENP7 block | Platelet DG rel | SENP8 block-2 | SENP6 inh | SENP8 confirm | SENP6 confirm | SENP7 conf | Casp3 select | SENP luc ctr
Cc1ccccc1OCC(=O)Nc1ccccc1C(=O)NC1CC1 | -0.8 | -8.0 | 3.7 | -10.2 | -3.9 | -9.8 | x | x | x | x | x
Cc1ccccc1NS(=O)(=O)c1cccc(C(=O)Nc2cccc(C(=O)O)c2)c1 | 1.4 | 12.7 | 11.5 | 7.9 | 33.6 | 65.5* | 51.8* | 44.3 | 72.5* | 12.2 | 26.4
O=C(NC1CC1)c1ccc(-c2nc3ccccc3s2)s1 | -0.3 | -222.3 | 97.9* | 26.8 | 88.4* | 90.9* | 81.2* | 94.9* | 101.6* | 96.0* | 37.1
O=C(Nc1ccc(NC(=O)c2cccs2)c(Cl)c1)c1cccs1 | 0.7 | 2.8 | 52.7* | 11.9 | 49.6 | 62.8* | 48.2 | 50.6* | 80.4* | 47.9 | 45.5
O=[N+]([O-])c1ccc2nc(-c3cccnc3)[nH]c2c1 | 1.3 | 9.4 | 7.2 | 0.3 | 24.4 | 42.0 | x | x | x | x | x
Cc1cccc(NC(=O)CCN2C(=O)c3cccc([N+](=O)[O-])c3C2=O)c1 | -2.8 | 9.0 | 2.8 | x | 6.4 | -5.6 | x | x | x | x | x
COc1cccc(N=Nc2ccc3ccccc3c2O)c1 | 8.2 | 12.4 | 99.7* | 16.0 | 95.7* | 88.7* | 7.6 | 30.9 | 19.7 | 92.2* | 0.1
N#CC1(c2ccc(NC(=O)c3ccccc3F)cc2)CCCC1 | 2.1 | 16.9 | 76.5* | 6.5 | 75.5* | 84.3* | 79.5* | 76.9* | 93.0* | 74.3* | 63.6*
Cc1[nH]n(-c2ccccc2)c(=O)c1N=Nc1cccc(S(=O)(=O)N2CCOCC2)c1 | 3.1 | 13.3 | -21.7 | 2.7 | -10.2 | 13.9 | x | x | x | x | x
O=[N+]([O-])c1cc(-c2n[nH]c(-c3ccccc3)n2)cc([N+](=O)[O-])c1 | 1.2 | 5.9 | 11.8 | -5.4 | 3.0 | -2.3 | x | x | x | x | x
c1ccc2c(c1)Cn1nnnc1-2 | 3.5 | 2.5 | -12.3 | -1.3 | -8.0 | 2.8 | x | x | x | x | x
COc1ccc(C(C(=O)NCC2CCCO2)N(C(=O)c2snc(C(N)=O)c2N)c2ccccc2C)cc1OC (stereo not drawn) | -49.4 | -305.3 | -4.1 | 13.3 | -4.8 | -27.0 | x | x | x | x | x
Cc1ncc(CO)c(/C=N/N=C/c2ccccc2O)c1O | 21.3 | -35.2 | 25.4 | 10.0 | 32.1 | 60.4* | 7.1 | 7.1 | 8.6 | 9.3 | 5.0
Cn1cc(Cl)c(C(=O)N/N=C/c2ccc3c4c(cccc24)CC3)n1 | -1.0 | -380.5 | 52.9* | 16.7 | 32.5 | 39.6 | -6.7 | 2.2 | 20.5 | 13.4 | 0.6
CC1CCCC(NC(=O)CCN2C(=O)COc3ccccc32)C1C (stereo not drawn) | -1.4 | 21.4 | x | x | x | x | x | x | x | x | x

Bioassay records (PubChem)
